≈ marks a conversion by molar mass, not a printed value. Calls of active or inactive are those of the source. No cut-off for these calls is given here. Non-standard residues stand in square brackets, D forms with d. Residues, ends and D or L forms follow the SMILES beside them. *: point of attachment. NHCH2CH2OH = OCCN*; For = O=C*
How the values were obtained:
[1] = test system: Streptococcus pyogenes; experiment: Antibacterial activity against Streptococcus pyogenes serotype T5 assessed as growth inhibition after 24 hrs by MTT assay; type: functional; conditions: serotype T5, 24 h
Procedure, shortened: (§1)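 Starter cultures were grown 24 h at 37 °C, 5% CO2, aerobic, then diluted in fresh medium to OD600 0.004. Twofold serial dilutions started at 64 µg/mL. After 24 h of incubation, MTT (1 mg/mL solution) was added and plates were incubated 2 h more at 37 °C. MIC was taken as the lowest concentration with no growth. Two independent experiments were run, each in triplicate.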

[2] = Ratio of gramicidin D activity to compound activity for hemolysis of rat RBC up to 256 ug/mL after 1 hrs; type: ADME, cell-based; conditions: erythrocyte
[3] = Hemolytic activity in rat RBC assessed as hemoglobin release at 128 ug/mL after 1 hr by microplate reader analysis; type: ADME, cell-based; conditions: erythrocyte
Procedure, shortened: (§2)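 Rat RBCs (2% w/w) were exposed to compound for 1 h at 37 °C, 5% CO2, using twofold dilutions from 256 µg/mL. PBS served as the negative control and 1% w/v Triton X-100 as the 100% lysis control. After centrifugation (2000 rpm, 10 min), supernatant absorbance was read at 550 nm and expressed as % hemoglobin release relative to Triton. Assays were run in triplicate, averaged over blood from at least two rats.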

[4] = Antibacterial activity against Streptococcus pyogenes serotype M3 assessed as growth inhibition after 24 hrs by MTT assay; type: functional; procedure, shortened: as §1
[5] = test system: Streptococcus pyogenes; experiment: Antibacterial activity against Streptococcus pyogenes serotype M24 assessed as growth inhibition after 24 hrs by MTT assay; type: functional; conditions: serotype M24, 24 h; procedure, shortened: as §1
[6] = Antibacterial activity against Streptococcus pyogenes serotype M2 assessed as growth inhibition after 24 hrs by MTT assay; type: functional; procedure, shortened: as §1
[7] = test system: Streptococcus pyogenes; experiment: Antibacterial activity against glossy colony producing Streptococcus pyogenes assessed as growth inhibition after 24 hrs by MTT assay; type: functional; procedure, shortened: as §1
[8] = Hemolytic activity in rat RBC assessed as hemoglobin release at 64 ug/mL after 1 hr by microplate reader analysis; type: ADME, cell-based; conditions: erythrocyte
Procedure, shortened: (§3)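 Rat RBCs (2% w/w) incubated 1 h at 37 °C, 5% CO2 with twofold dilutions starting at 256 µg/mL. PBS served as negative control and 1% w/v Triton X100 as the 100% lysis control. After centrifugation (2000 rpm, 10 min), supernatant absorbance read at 550 nm. Hemoglobin release expressed as % of Triton. Triplicates, with blood from at least two rats.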

[9] = test system: Streptococcus pyogenes; experiment: Antibacterial activity against Streptococcus pyogenes JRS75 assessed as growth inhibition after 24 hrs by MTT assay; type: functional; conditions: JRS75, 24 h; procedure, shortened: as §1
[10] = Antibacterial activity against biofilm-positive Staphylococcus epidermidis RP62A ATCC 35984 assessed as growth inhibition after 24 hrs by MTT assay; type: functional; conditions: ATCC 35984, 24 h; procedure, shortened: as §1
[11] = Hemolytic activity in rat RBC assessed as hemoglobin release at 16 ug/mL after 1 hr by microplate reader analysis relative to control; type: ADME, cell-based, Erythrocyte; conditions: red blood cells (RBC), read-out: Activity; procedure, shortened: as §2
[12] = test system: Streptococcus pyogenes; experiment: Antibacterial activity against Streptococcus pyogenes MGAS9429 assessed as growth inhibition after 24 hrs by MTT assay; type: functional; conditions: MGAS9429, 24 h; procedure, shortened: as §1
[13] = Antibacterial activity against Streptococcus pyogenes serotype M5 assessed as growth inhibition after 24 hrs by MTT assay; type: functional; procedure, shortened: as §1
[14] = test system: Staphylococcus epidermidis; experiment: Antibacterial activity against biofilm-negative Staphylococcus epidermidis ATCC 12228 assessed as growth inhibition after 24 hrs by MTT assay; type: functional; conditions: ATCC 12228, 24 h; procedure, shortened: as §1
[15] = test system: Staphylococcus aureus; experiment: Antibacterial activity against Staphylococcus aureus Cowan ATCC 12598 assessed as growth inhibition after 24 hrs by MTT assay; type: functional; conditions: Cowan ATCC 12598, 24 h
Procedure, shortened: (§4)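 Starter cultures grown 24 h at 37 °C, 5% CO2, aerobic, then diluted in fresh medium to OD600 0.004. Twofold serial dilutions from 64 µg/mL, 24 h incubation. MTT (1 mg/mL solution) added, then 2 h at 37 °C. MIC = lowest concentration with no visible growth. Two independent experiments, each in triplicate.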

[16] = test system: Staphylococcus aureus; experiment: Antibacterial activity against methicillin-resistant Staphylococcus aureus assessed as growth inhibition after 24 hrs by MTT assay; type: functional; procedure, shortened: as §4
[17] = Hemolytic activity in rat RBC assessed as hemoglobin release at 256 ug/mL after 1 hr by microplate reader analysis relative to control; type: ADME, cell-based, Erythrocyte; conditions: red blood cells (RBC), read-out: Activity; procedure, shortened: as §2
[18] = test system: Streptococcus pyogenes; experiment: Antibacterial activity against Streptococcus pyogenes serotype M1T1 assessed as growth inhibition after 24 hrs by MTT assay; type: functional; conditions: serotype M1T1, 24 h; procedure, shortened: as §1
[19] = test system: Staphylococcus aureus; experiment: Antibacterial activity against Staphylococcus aureus NCTC 6571 assessed as growth inhibition after 24 hrs by MTT assay; type: functional; conditions: NCTC 6571, 24 h; procedure, shortened: as §4
[20] = Hemolytic activity in rat RBC assessed as hemoglobin release at 32 ug/mL after 1 hr by microplate reader analysis relative to control; type: ADME, cell-based, Erythrocyte; conditions: red blood cells (RBC), read-out: Activity; procedure, shortened: as §2
[21] = test system: Staphylococcus epidermidis; experiment: Antibacterial activity against Staphylococcus epidermidis ATCC 12228 assessed as cell surface wrinkling at 1 ug/mL after 1 hr by scanning electron microscopic analysis; type: functional, organism-based
Procedure, shortened: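 S. epidermidis ATCC12228 grown 4 h at 37 °C, aerobic, to OD600 0.2. Cells washed in PBS pH 7.4 and resuspended to OD600 1.0. Treated with 1 µg/mL for 1 h at 37 °C, then diluted twofold. Washed, fixed overnight at 4 °C in 2.5% glutaraldehyde/PBS, dehydrated through graded ethanol, vacuum-dried, Pd-Au coated and imaged by SEM. Compared against untreated cells.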

[22] = test system: Staphylococcus aureus; experiment: Ratio of gramicidin D MIC to compound MIC for Staphylococcus aureus Cowan ATCC 12598; type: functional
[23] = test system: Streptococcus pyogenes; experiment: Ratio of gramicidin D MIC to compound MIC for glossy colony producing Streptococcus pyogenes; type: functional
[24] = test system: Staphylococcus epidermidis; experiment: Ratio of gramicidin D MIC to compound MIC for biofilm-negative Staphylococcus epidermidis ATCC 12228; type: functional
[25] = test system: Staphylococcus aureus; experiment: Ratio of gramicidin D MIC to compound MIC for Staphylococcus aureus NCTC 6571; type: functional
[26] = test system: Streptococcus pyogenes; experiment: Ratio of gramicidin D MIC to compound MIC for Streptococcus pyogenes MGAS9429; type: functional
[27] = Hemolytic activity in rat RBC assessed as hemoglobin release at 2 ug/mL after 1 hr by microplate reader analysis relative to control; type: ADME, cell-based, Erythrocyte; conditions: red blood cells (RBC), read-out: Activity; procedure, shortened: as §3

SMILES | MIC [1] | Activity [3] | MIC [4] | MIC [5] | MIC [6] | MIC [7] | Activity [8] | MIC [9] | MIC [10] | hemolysis at 1 h, 16 ug/mL [11] | MIC [12] | MIC [13] | MIC [14] | MIC [15] | MIC [16] | hemolysis at 1 h, 256 ug/mL [17] | MIC [18] | MIC [19] | hemolysis at 1 h, 32 ug/mL [20] | Activity [21] | other results
CCCCCCCSC[C@H]1O[C@H](O[C@H]2[C@H](O[C@@H]3O[C@H](CSCCCCCCC)[C@@H](O[C@H]4O[C@@H](CN)[C@@H](O)[C@H](O)[C@H]4N)[C@H]3O)[C@@H](O)[C@H](N)C[C@@H]2N)[C@H](N)[C@@H](O)[C@@H]1O | 4 µg/mL (≈ 4.74 µM) | Toxic | 2 µg/mL (≈ 2.37 µM) | 4 µg/mL (≈ 4.74 µM) | 2 µg/mL (≈ 2.37 µM) | 4 µg/mL (≈ 4.74 µM) | Toxic | 4 µg/mL (≈ 4.74 µM) | 4 µg/mL (≈ 4.74 µM) | 0% | 4 µg/mL (≈ 4.74 µM) | 4 µg/mL (≈ 4.74 µM) | 4 µg/mL (≈ 4.74 µM) | 16 µg/mL (≈ 19 µM) | 16 µg/mL (≈ 19 µM) | 30.4% | 4 µg/mL (≈ 4.74 µM) | 8 µg/mL (≈ 9.48 µM) | 3.6% |  | Ratio [2]: 2
NC[C@@H]1O[C@H](O[C@H]2[C@@H](O)[C@H](O[C@@H]3[C@@H](O)[C@H](N)C[C@H](N)[C@H]3O[C@H]3O[C@H](CO)[C@@H](O)[C@H](O)[C@H]3N)O[C@@H]2CO)[C@H](N)[C@@H](O)[C@@H]1O [PAROMOMYCIN] | 16 µg/mL (≈ 26 µM) |  | 32 µg/mL (≈ 52 µM) | 64 µg/mL (≈ 104 µM) | 64 µg/mL (≈ 104 µM) | 64 µg/mL (≈ 104 µM) |  | 64 µg/mL (≈ 104 µM) | > 64 µg/mL |  | > 64 µg/mL | 32 µg/mL (≈ 52 µM) | 2 µg/mL (≈ 3.25 µM) | 16 µg/mL (≈ 26 µM) | > 64 µg/mL |  | 64 µg/mL (≈ 104 µM) | > 64 µg/mL |  | Active | 
CCCCCCSC[C@H]1O[C@H](O[C@H]2[C@H](O[C@@H]3O[C@H](CSCCCCCC)[C@@H](O[C@H]4O[C@@H](CN)[C@@H](O)[C@H](O)[C@H]4N)[C@H]3O)[C@@H](O)[C@H](N)C[C@@H]2N)[C@H](N)[C@@H](O)[C@@H]1O | 4 µg/mL (≈ 4.9 µM) | Toxic | 4 µg/mL (≈ 4.9 µM) | 8 µg/mL (≈ 9.8 µM) | 8 µg/mL (≈ 9.8 µM) | 8 µg/mL (≈ 9.8 µM) |  | 8 µg/mL (≈ 9.8 µM) | 16 µg/mL (≈ 19.6 µM) | 0% | 8 µg/mL (≈ 9.8 µM) | 8 µg/mL (≈ 9.8 µM) | 8 µg/mL (≈ 9.8 µM) | 64 µg/mL (≈ 78.4 µM) | > 64 µg/mL | 3.4% | 16 µg/mL (≈ 19.6 µM) | 32 µg/mL (≈ 39.2 µM) |  |  | 
CCCCCCCCSC[C@H]1O[C@H](O[C@H]2[C@H](O[C@@H]3O[C@H](CSCCCCCCCC)[C@@H](O[C@H]4O[C@@H](CN)[C@@H](O)[C@H](O)[C@H]4N)[C@H]3O)[C@@H](O)[C@H](N)C[C@@H]2N)[C@H](N)[C@@H](O)[C@@H]1O | 2 µg/mL (≈ 2.29 µM) | Toxic | 2 µg/mL (≈ 2.29 µM) | 2 µg/mL (≈ 2.29 µM) | 2 µg/mL (≈ 2.29 µM) | 2 µg/mL (≈ 2.29 µM) |  | 2 µg/mL (≈ 2.29 µM) | 2 µg/mL (≈ 2.29 µM) | 0.8% | 4 µg/mL (≈ 4.59 µM) | 2 µg/mL (≈ 2.29 µM) | 2 µg/mL (≈ 2.29 µM) | 4 µg/mL (≈ 4.59 µM) | 8 µg/mL (≈ 9.17 µM) | 62.5% | 2 µg/mL (≈ 2.29 µM) | 4 µg/mL (≈ 4.59 µM) |  | Active | Ratio [22]: > 16; Ratio [23]: 8; Ratio [24]: 4; Ratio [25]: 16; Ratio [26]: > 16
CC(C)C[C@@H](NC(=O)[C@H](C)NC(=O)CNC(=O)[C@@H](NC=O)C(C)C)C(=O)N[C@@H](C)C(=O)N[C@@H](C(=O)N[C@H](C(=O)N[C@@H](C(=O)N[C@@H](Cc1c[nH]c2ccccc12)C(=O)N[C@H](CC(C)C)C(=O)N[C@@H](Cc1c[nH]c2ccccc12)C(=O)N[C@H](CC(C)C)C(=O)N[C@@H](Cc1c[nH]c2ccccc12)C(=O)N[C@H](CC(C)C)C(=O)N[C@@H](Cc1c[nH]c2ccccc12)C(=O)NCCO)C(C)C)C(C)C)C(C)C [GRAMICIDIN D] (For-VGA[dL]A[dV]V[dV]W[dL]W[dL]W[dL]W-NHCH2CH2OH) | 2 µg/mL (≈ 1.06 µM) |  | < 0.5 µg/mL | < 0.5 µg/mL | < 0.5 µg/mL | 16 µg/mL (≈ 8.5 µM) | Toxic | < 0.5 µg/mL | 2 µg/mL (≈ 1.06 µM) |  | > 64 µg/mL | < 0.5 µg/mL | 8 µg/mL (≈ 4.25 µM) | > 64 µg/mL | 64 µg/mL (≈ 34 µM) | < 60% | < 0.5 µg/mL | 32 µg/mL (≈ 17 µM) |  |  | hemolysis at 1 h, 2 ug/mL [27]: 2.4%
CCCCCCCCCCCCCCCCSC[C@H]1O[C@H](O[C@H]2[C@H](O[C@@H]3O[C@H](CO)[C@@H](O[C@H]4O[C@@H](CN)[C@@H](O)[C@H](O)[C@H]4N)[C@H]3O)[C@@H](O)[C@H](N)C[C@@H]2N)[C@H](N)[C@@H](O)[C@@H]1O | 8 µg/mL (≈ 9.34 µM) |  | 32 µg/mL (≈ 37.4 µM) | 32 µg/mL (≈ 37.4 µM) | 16 µg/mL (≈ 18.7 µM) | 32 µg/mL (≈ 37.4 µM) |  | 8 µg/mL (≈ 9.34 µM) | 64 µg/mL (≈ 74.8 µM) | 33.8% | 32 µg/mL (≈ 37.4 µM) | 64 µg/mL (≈ 74.8 µM) | 32 µg/mL (≈ 37.4 µM) | 64 µg/mL (≈ 74.8 µM) | 64 µg/mL (≈ 74.8 µM) |  | > 64 µg/mL | 64 µg/mL (≈ 74.8 µM) | 100% |  | 

Source: ChEMBL document CHEMBL2390839, “Di-alkylated paromomycin derivatives: targeting the membranes of gram positive pathogens that cause skin infections” (Bioorg Med Chem, 2013)
